# In the library only some 1.7% were active in any assay of this set; here they are far more common.
# TPT1 inhibitor – Candida albicans TPT1 enzyme inhibitors, primary screen, biochemical, fluorescence polarization; inhibition, % at 5 µM; recombinant caTPT1, FP RNA substrate dephosphorylation; tRNA 2'-phosphotransferase TPT1 (Candida albicans SC5314); hit rate 0.81% among 300,000;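 active means inhibition above the mean of all tested compounds plus 3 SD, set per screening campaign, cut at about 24% in these data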
# HNF4A DNA FP – change in binding of human HNF4A to DNA, primary screen, biochemical, fluorescence polarization, FITC-DNA. Hepatocyte nuclear factor 4-alpha (Homo sapiens), P41235. 1 h. activity change, % at 10 µM. hit rate 0.3% among 360,000. AID 1224865, 2016; in the data active means activity change above about 30%, passing the limit was not always enough
# IDE cell activ – human IDE activators in live cells, primary screen, fluorescence polarization, HEK cells, FAbeta-B substrate. Insulin-degrading enzyme (Homo sapiens), P14735. hit rate 0.073% among 340,000. activation, % at 5.96 µM. FAbeta-B cleavage; 0% vehicle, 100% cell-free pure enzyme wells;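 active means activation above the mean of all tested compounds plus 3 SD, set per screening campaign, cut at about 17% in these data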
# Target sequence (P14735 whole entry, looked up): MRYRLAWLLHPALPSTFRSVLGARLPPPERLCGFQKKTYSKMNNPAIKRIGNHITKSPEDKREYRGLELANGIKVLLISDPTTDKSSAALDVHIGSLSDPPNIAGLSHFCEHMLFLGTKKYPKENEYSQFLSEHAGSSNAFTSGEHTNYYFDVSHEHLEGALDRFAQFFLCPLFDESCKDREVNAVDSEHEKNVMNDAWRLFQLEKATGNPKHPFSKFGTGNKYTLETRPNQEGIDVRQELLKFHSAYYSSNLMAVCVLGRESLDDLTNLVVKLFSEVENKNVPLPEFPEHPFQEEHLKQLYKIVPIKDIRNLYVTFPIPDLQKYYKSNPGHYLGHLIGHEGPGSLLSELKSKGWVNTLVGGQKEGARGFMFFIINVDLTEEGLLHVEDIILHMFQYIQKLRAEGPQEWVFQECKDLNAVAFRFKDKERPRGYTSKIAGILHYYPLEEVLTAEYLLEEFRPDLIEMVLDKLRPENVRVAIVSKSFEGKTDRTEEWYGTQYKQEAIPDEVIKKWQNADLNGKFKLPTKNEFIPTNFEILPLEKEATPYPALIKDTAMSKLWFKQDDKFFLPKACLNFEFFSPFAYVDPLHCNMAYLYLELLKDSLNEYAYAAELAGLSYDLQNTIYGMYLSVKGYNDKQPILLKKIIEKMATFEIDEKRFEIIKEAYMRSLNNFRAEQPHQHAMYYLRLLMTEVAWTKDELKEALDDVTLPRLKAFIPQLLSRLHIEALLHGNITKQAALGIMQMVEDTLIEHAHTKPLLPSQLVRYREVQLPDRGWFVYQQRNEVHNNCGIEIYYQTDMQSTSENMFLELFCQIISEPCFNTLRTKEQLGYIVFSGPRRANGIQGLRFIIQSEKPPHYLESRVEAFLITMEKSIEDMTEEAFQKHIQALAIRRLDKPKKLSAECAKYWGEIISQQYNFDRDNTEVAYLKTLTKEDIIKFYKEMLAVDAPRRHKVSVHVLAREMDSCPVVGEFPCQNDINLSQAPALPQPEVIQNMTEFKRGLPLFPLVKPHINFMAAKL
# TbMetRS inhib – T. brucei MetRS inhibitors, primary screen, biochemical, luminescence; purified T. brucei MetRS, ATP depletion, Kinase-Glo luminescence; methionyl-tRNA synthetase (Trypanosoma brucei brucei); AID 624268, 2012; inhibition, % at 11.9 µM; hit rate 0.4% among 360,000;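 active means inhibition above a per-plate cutoff of the control wells' mean inhibition plus 3 SD, cut at about 5.5% in these data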
#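 technique = Kinase-Glo luminescence, ATP depletion format | system = purified MetRS (methionyl-tRNA synthetase) enzyme from Trypanosoma brucei | timing = 15 min preincubation, 2 h reaction, all 25 °C | evaluation = percent inhibition versus plate control medians | dosing = single dose, 11.9 µM final nominal, 0.9% final DMSO | also added = substrates ATP, L-methionine and bulk Escherichia coli tRNA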
# IDE cell inh – human IDE inhibitors in live cells, primary screen, fluorescence polarization, HEK cells, FAbetaB substrate; Insulin-degrading enzyme (Homo sapiens), P14735; FAbetaB cleavage; inhibition, % at 5.59 µM; hit rate 0.41% among 320,000; AID 434962, 2010;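 active means percent inhibition above the average of all tested compounds plus 3 SD, set per screening campaign, cut at about 16% in these data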;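 further: IDE supplied by intact live HEK cells; FP after avidin binding of uncleaved biotin substrate so inhibition keeps polarization high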
# CSN inh – inhibitors of CSN-mediated cullin deneddylation, primary screen, biochemical, fluorescence polarization, uHTS | COP9 signalosome complex subunit 5 (Homo sapiens), Q92905 | Purified CSN, SCF-Nedd8-OG deneddylation | inhibition, % at 12.5 µM | hit rate 0.38% among 360,000 | AID 651999, 2013;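 active means pattern-corrected inhibition above about 35%, with an unprinted fluorescence ratio check between 0.5 and 1.5, limit read from the data, passing the limit was not always enough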
#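 assay system = purified human Csn5 enzyme expressed in HEK293T cells | amount = 0.24 nM enzyme | buffer or medium = Tris/NaCl/DTT buffer, pH 7.5 | reagent = 10 nM SCFSkp2-Nedd8OG | compound = one concentration, 12.5 µM, 0.25% DMSO | times = 90 min reaction at room temperature | signal = FP | read-out basis = % inhibition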
# caTPT1 confirm – Candida albicans TPT1 inhibitors, confirmation, biochemical, fluorescence polarization, triplicate; shares compounds with TPT1 inhibitor; recombinant caTPT1, RNase T1 coupled; inhibition, % at 5 µM; hit rate 74% among 2,400; AID 2149, 2009;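 active means inhibition above the primary screen limit, the mean inhibition of all tested compounds plus 3 SD, cut at about 25% in these data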
# RNase T1 counter – RNase T1 inhibitors, counter-screen for TPT1 inhibitor project, biochemical, fluorescence polarization. RNase T1 cleavage, 1536-well. shares compounds with TPT1 inhibitor. inhibition, % at 5 µM. hit rate 83% among 2,400. AID 2153, 2009;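 active means inhibition above the solvent-only control well mean plus 3 SD, limit set per screening run, cut at about 23% in these data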;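 further: inhibitors block cleavage so intact labeled substrate keeps polarization high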
# Hits are given with their value; - = inactive; . = not tested or not shown.
SMILES,TPT1 inhibitor,HNF4A DNA FP,IDE cell activ,TbMetRS inhib,IDE cell inh,CSN inh,caTPT1 confirm,RNase T1 counter
C=C(C)c1cccc(C(C)(C)NC(=O)NCC2CCCO2)c1 (stereo not given),24.6,-,-,-,-,-,-,-
CCCc1cc(-n2ccnc2)n2c(nc3ccccc32)c1C#N,118,59,-,-,-,-,102,104
CC(C)(C)NC(=O)C1N(c2cccnc2)C(=O)C2C(C(=O)Nc3ccccc3F)C3(C)C=CC21O3 (stereo not given),73.0,-,-,-,-,-,-,-
C/C(=N/NC(N)=S)c1cc2ccc(O)cc2oc1=O,25,-,-,-,-,-,90,97
CCN1C[C@@H]2[C@@H]3C(=O)N(C)C(=O)[C@@H]3[C@](CC)(C1=O)N2C(=O)c1ccc(C)cc1,.,-,-,-,.,-,.,.
Cc1cccc2cc(/C=N/Nc3ccc(C(=O)O)cc3)c(Cl)nc12,25,-,-,-,-,-,42,54
O=[N+]([O-])c1ccc(N/N=C\c2cccn2-c2ccccc2)nc1,88,-,-,-,-,-,78,90
CC(=O)c1cccc(NC(=O)c2ccc(-c3ccccc3[N+](=O)[O-])o2)c1,-,-,-,-,-,-,.,.
Cc1ccc(NC(=O)c2ccc(NCCN)c([N+](=O)[O-])c2)cc1,-,-,-,-,-,-,.,.
O=C(N/N=C/c1sc2ccccc2c1O)c1cccc2ccccc12,136.1,74.5,-,-,-,-,143.3,133.9
COc1ccc(CN=CC2=C(O)CNC2=O)cc1,-,-,-,-,-,-,.,.
Cc1noc(NS(=O)(=O)c2ccc(NC(=O)COc3ccc(Cl)cc3Cl)cc2)c1C,-,-,-,-,-,-,.,.
CCC(C)(C(=O)NC1CCCCC1)N(C(=O)Cc1cccs1)c1ccccc1 (stereo not given),67.5,-,-,-,-,-,-,-
O=C(O)c1ccc(-n2c(=O)c3ccccc3c3ccccc3c2=O)cc1,-,-,-,-,-,-,.,.
CN(CC(=O)Nc1cccc(F)c1)C(=O)CC1CCCCC1,-,-,-,-,-,-,.,.
Cc1cc(NC(=O)C(C)Oc2ccccc2)no1 (stereo not given),-,-,-,-,-,-,.,.
O=C(O)c1ccc(N/N=C/C2=C(N3CCOCC3)C(=C\c3ccccc3)/CC2)cc1,101,35,-,-,-,-,119,124
CCOC(=O)CCSc1nc(C(C)(C)C)cc(C(F)(F)F)c1C#N,-,-,-,-,-,-,.,.
COc1ccc(-c2nc(C)ncc2N=Nc2ccccc2)cc1,-,-,-,-,-,-,.,.
C=CCc1c(C)nc(-c2ccccc2)nc1Nc1ccccc1O,25,-,-,-,-,-,40,52
CC1CCN(c2ccc3c(c2)S(=O)(=O)c2cccc(C(=O)NCc4ccc(F)cc4)c2C3=O)CC1,.,-,-,-,-,-,.,.
CC(=O)Nc1ccc(SCC(=O)c2c(N)n(Cc3ccccc3)c(=O)n(C)c2=O)cc1,-,-,-,-,-,-,.,.
Cc1c(-n2cc(C(=O)c3cc(Br)ccc3O)cc(C#N)c2=O)c(=O)n(-c2ccccc2)n1C,37,-,-,-,-,-,24,32
CCCCCCCCN1C(=O)[C@H](CC(=O)NCCc2ccccc2OC)C[C@@]2(C(=O)OC)CC(C)(C)CC=C12,.,-,.,-,.,-,.,.
CCCN1C(=O)/C(=C\C=C2/Sc3ccccc3N2CCO)SC1=S,64,-,-,-,-,-,42,54
SMILES,TPT1 inhibitor,HNF4A DNA FP,IDE cell activ,TbMetRS inhib,IDE cell inh,CSN inh,caTPT1 confirm,RNase T1 counter
COCC(C)NCc1ccc(OC)c(Br)c1 (stereo not given),-,-,-,-,-,-,.,.
O=S(=O)(c1cccc(Cn2nnc(-c3ccccc3)n2)c1)N1CCOCC1,.,-,-,-,-,-,.,.
COc1ccccc1N1CCN(CCS(=O)(=O)c2cc(Cl)ccc2Cl)CC1,.,-,.,-,.,-,.,.
C=CCOc1ccccc1CN(C(=O)CCl)c1ccc2c(c1)OCO2,-,-,-,-,-,-,.,.
Cc1ccc(/C=C2\C(=N)N3N=C(CC(=O)N4CCOCC4)SC3=NC2=O)o1,-,-,-,-,-,-,.,.
CCSc1ncc(/C=N/Nc2ccc([N+](=O)[O-])cc2)n1C,56,-,-,-,-,-,57,66
O=C(Cn1c(Cc2ccccc2)nc2ccccc21)NCc1ccc2c(c1)OCO2,61,-,-,-,-,-,-,-
CCN(CC)CCCOc1ccc(Cl)c(Cl)c1,134.2,-,-,-,-,-,-,-
CCOc1ccc(CCNC(=O)CCc2nnc3ccc(N4CCCCC4)nn23)cc1OCC,-,-,-,-,-,-,.,.
O=c1[nH]c(COc2ccccc2)nc2ccccc12,-,-,-,-,-,-,.,.
O=C(N/N=C/c1ccccc1)c1ccc(CN2C(=O)c3cccc4cccc2c34)cc1,-,-,-,-,-,-,.,.
CCn1nc(C(=O)Nc2ccc(S(=O)(=O)Nc3nccs3)cc2)c2ccccc2c1=O,31,-,-,-,-,-,54,71
COc1ccc(-c2ccc3c(N)c(C(=O)c4cccc(OC)c4)sc3n2)cc1,63,-,-,-,-,-,63,74
O=C(c1ccco1)N1CCN(c2c(-c3ccccc3)c3cc(Cl)ccc3[nH]c2=O)CC1,-,-,-,-,-,-,.,.
Cc1c(NC(=O)C2CCN(S(=O)(=O)c3ccc(Cl)cc3)CC2)c(=O)n(-c2ccccc2)n1C,-,-,-,-,-,-,.,.
C[C@@H]1CN([C@H](C)CO)C(=O)c2cc(Br)cnc2O[C@H]1CN(C)Cc1ccccc1,.,-,.,-,.,-,.,.
COc1ccc(N=Nc2nc(-c3ccccc3)c(-c3ccccc3)[nH]2)cc1,31,-,-,-,-,-,43,56
CC(/C=C/c1ccc(N(C)C)cc1)=N\N=C(/N)SC1CC(=O)N(c2ccc(C(=O)O)cc2)C1=O (stereo not given),26,40,-,-,-,-,28,43

# Compound activity from PubChem.
